Bioassay records: PubChem, several laboratories
PLC-gamma1 inh = PLC-gamma1 enzyme inhibitors, primary screen, biochemical, fluorescence, purified enzyme | AID 720700, 2013 | 370,000 tested, 0.84% active | inhibition, % at 12.2 µM | fluorogenic substrate | 1-phosphatidylinositol 4,5-bisphosphate phosphodiesterase gamma-1 (Homo sapiens), P19174
UCH37 inh = inhibitors of human UCH37 deubiquitinase, primary screen, biochemical, Ub-AMC cleavage, fluorescence; Ubiquitin carboxyl-terminal hydrolase isozyme L5 (Homo sapiens), Q9Y5K5; purified proteasome/UCH37; inhibition, % (test concentration not listed); 330,000 tested, 0.33% active;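 active = mean inhibition over replicate wells above about 20%, limit read from the data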;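 also: 0% = compound-free wells with enzyme and 100% = wells lacking proteasome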
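Reagent: Ub-AMC substrate; assay system: Proteasome-associated human UCH37 deubiquitinase; controls: no-proteasome and no-compound wells; read-out: % inhibition of Ub-AMC cleavage fluorescence; timing: 30 min preincubation with enzyme, 25 min cleavage at room temperature; signal: AMC fluorescence from Ub-AMC cleavage, excitation 355 nm, emission 460 nm; buffer or medium: Tris-HCl pH 7.4 plus ovalbumin, ATP-MgCl2, DTT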
Rpn11 block = Rpn11 (PSMD14) deubiquitinase inhibitors, primary screen, biochemical, fluorescence polarization, uHTS; inhibition, % at 20 µM; AID 588493, 2011; human 26S proteasome, Ub4-pepOG fluorescence polarization; 20S core pre-blocked with epoxomicin; 360,000 tested, 0.59% active;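 active = inhibition at 20 µM, scaled to each plate's controls, above about 33%, limit read from the data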
PLCb3 inh = human PLC-beta3 inhibitors, primary screen, biochemical, fluorescence | inhibition, % at 12.2 µM | AID 720704, 2013 | 370,000 tested, 0.18% active | Purified PLC-beta3, fluorogenic substrate | 1-phosphatidylinositol 4,5-bisphosphate phosphodiesterase beta-3 (Homo sapiens), Q01970; in the data active = inhibition above about 11%;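 also: 0% = median of compound wells on plate and 100% = full blocker control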
Target sequence (Q01970 whole entry, looked up): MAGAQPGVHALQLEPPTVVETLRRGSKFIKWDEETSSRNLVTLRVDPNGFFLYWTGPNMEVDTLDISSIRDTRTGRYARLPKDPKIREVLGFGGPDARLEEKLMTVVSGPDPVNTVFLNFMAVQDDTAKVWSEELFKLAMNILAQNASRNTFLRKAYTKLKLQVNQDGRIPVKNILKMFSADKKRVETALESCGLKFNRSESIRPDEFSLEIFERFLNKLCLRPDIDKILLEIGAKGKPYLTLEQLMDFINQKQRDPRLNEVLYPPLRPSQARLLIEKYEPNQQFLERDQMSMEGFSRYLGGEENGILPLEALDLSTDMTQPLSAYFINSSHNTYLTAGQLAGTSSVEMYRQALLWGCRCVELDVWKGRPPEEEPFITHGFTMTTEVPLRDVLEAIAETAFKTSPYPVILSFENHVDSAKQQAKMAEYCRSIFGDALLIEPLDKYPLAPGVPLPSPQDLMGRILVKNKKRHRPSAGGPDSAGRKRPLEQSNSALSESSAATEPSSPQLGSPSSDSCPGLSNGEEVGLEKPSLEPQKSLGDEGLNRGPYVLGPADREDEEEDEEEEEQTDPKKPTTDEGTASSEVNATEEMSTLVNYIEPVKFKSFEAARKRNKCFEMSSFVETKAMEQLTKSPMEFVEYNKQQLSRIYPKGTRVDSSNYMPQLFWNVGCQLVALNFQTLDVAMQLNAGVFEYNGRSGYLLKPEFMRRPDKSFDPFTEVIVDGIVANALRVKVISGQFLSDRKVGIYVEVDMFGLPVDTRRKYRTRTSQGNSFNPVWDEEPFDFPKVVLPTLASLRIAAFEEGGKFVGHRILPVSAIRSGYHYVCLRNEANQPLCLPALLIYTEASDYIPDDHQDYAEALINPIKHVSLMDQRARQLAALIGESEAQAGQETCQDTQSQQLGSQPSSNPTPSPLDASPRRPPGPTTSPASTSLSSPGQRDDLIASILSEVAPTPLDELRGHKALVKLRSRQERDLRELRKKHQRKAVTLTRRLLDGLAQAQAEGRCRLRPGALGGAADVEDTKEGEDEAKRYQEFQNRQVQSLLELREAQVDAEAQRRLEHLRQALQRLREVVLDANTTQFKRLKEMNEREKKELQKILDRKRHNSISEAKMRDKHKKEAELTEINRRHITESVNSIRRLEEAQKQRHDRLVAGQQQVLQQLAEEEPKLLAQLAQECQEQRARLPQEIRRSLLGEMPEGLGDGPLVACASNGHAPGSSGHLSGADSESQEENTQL
PLCg1 ctr = PLC-gamma1 enzyme inhibitors, counter-screen for PLC-beta3 inhibitor project, biochemical, fluorescence; shares compounds with PLC-gamma1 inh; purified PLC-gamma1, fluorogenic substrate; inhibition, % at 12.3 µM; 3,300 tested, 3.1% active; AID 743258, 2014
PLCb3 confirm = PLC-beta3 inhibitor confirmation, biochemical, fluorescence, purified enzyme; shares compounds with PLC-gamma1 inh; fluorogenic substrate fluorescence; inhibition, % at 12.3 µM; 3,300 tested, 1% active; AID 743261, 2014; in the data active = inhibition above about 11%
The depositor's hits bear a star; x = no result given. Most compounds without a hit are left out; they make up all but 1.7% or so of the library. Rule as the data show it, unless noted: active = inhibition above about 9.5%; inactive = the rest.

SMILES	PLC-gamma1 inh	UCH37 inh	Rpn11 block	PLCb3 inh	PLCg1 ctr	PLCb3 confirm
CC(=NNc1ccc([N+](=O)[O-])cc1)c1ccc(O)cc1	x	2.6	x	x	x	x
CC(Cn1cnc([N+](=O)[O-])n1)=NNC(=O)c1ccncc1	x	1.5	x	x	x	x
CN1CC(=O)N(CC(=O)NCCc2ccc(F)cc2)c2ccccc2C1=O	1.6	1.7	-5.3	-0.1	x	x
CCOc1cc(CNCc2ccccc2)ccc1OCc1ccc(Cl)cc1	17.2*	6.9	-14.4	1.3	-1.0	-1.3
O=C(CN(Cc1ccc(Cl)c(Cl)c1)S(=O)(=O)c1ccccc1)NN=Cc1ccc2c(c1)OCO2	x	0.2	x	x	x	x
O=C(O)C1CCCCN1C(=O)c1ccc(S(=O)(=O)N2CCCC2)cc1 (stereo not drawn)	9.7*	4.1	-4.9	0.9	-3.4	-0.3
COc1ccccc1NC(=O)COc1ccc(/C=N/NC(=O)CSCc2ccc(Cl)cc2)cc1	9.5*	x	0.6	10.1	3.1	4.5
CCCCCCOc1ccc(C(=O)O)cc1C#N	9.8*	1.9	1.9	-5.0	-4.4	-4.0
Cc1ccc(N(CC(=O)NC2CCCC2)C(=O)CCC(=O)Nc2nc(C)cs2)cc1	9.6*	2.6	-5.3	-8.0	-2.0	3.9
CCOC(=O)C(C)C1(O)c2ccccc2-c2ncccc21 (stereo not drawn)	11.8*	6.2	-7.9	-21.6	-4.5	-1.7
COc1ccc(C(=O)NN=C(Cc2ccccc2)Cc2ccccc2)cc1OC	11.1*	3.7	-7.4	-5.3	-5.4	-1.9
Cn1c(N)c(C(=O)COC(=O)c2cc(-c3ccccc3)nc3ccccc23)c(=O)n(C)c1=O	x	-0.9	x	x	x	x
Cc1onc(-c2ccccc2)c1C(=O)NC(=S)NNC(=O)c1ccncc1	-5.8	3.8	7.6	-6.0	x	x
Cc1onc(-c2ccc(Cl)cc2)c1-c1ccn(S(=O)(=O)c2ccccc2)n1	10.2*	x	x	0.5	-3.1	-1.4
CCOC(=O)C(=NNc1ccccc1[N+](=O)[O-])c1csc(N)n1	x	5.1	x	x	x	x
O=C(NN=Cc1ccccc1O)c1cccc(C(F)(F)F)c1	x	-2.9	x	x	x	x
O=C1CS(=O)(=O)c2ccccc2N1	23.6*	0.0	-1.0	-3.8	21.4*	2.0
O=C(Nc1ccccc1)ON=Cc1ccc(F)cc1	x	1.4	x	x	x	x
O=C(NN=Cc1cccc(OC(=O)c2ccc([N+](=O)[O-])cc2)c1)c1cccnc1	x	5.4	x	x	x	x
Cc1ccccc1NC(=O)CNc1ccc(Cl)c(C(F)(F)F)c1	12.6*	2.0	-8.1	16.2*	3.3	7.1
CCCC(CCC)=NNc1ccc(S(=O)(=O)Nc2ccccc2OC)cc1[N+](=O)[O-]	1.7	2.3	-4.7	4.7	x	x
CCS(=O)(=O)c1nc(S(=O)(=O)c2ccc(Cl)cc2)c(N2CCN(C)CC2)s1	2.3	2.5	-1.2	-5.6	x	x
Cc1ccc(CN2CCN(N=Cc3cccnc3)CC2)c(C)c1	x	3.7	x	x	x	x
CCOc1ccc(NC(=O)CCNC(=O)Cn2cnc3ccccc3c2=O)cc1	9.6*	0.9	-2.2	-8.7	-1.5	0.6
CN1CCN(c2ccc(CNC[C@H]3O[C@@H](n4cnc5c(=O)[nH]c(N)nc54)[C@H](O)[C@@H]3O)c(F)c2)CC1	9.8*	x	-10.8	1.9	-8.7	-5.8
SMILES	PLC-gamma1 inh	UCH37 inh	Rpn11 block	PLCb3 inh	PLCg1 ctr	PLCb3 confirm
O=C(O)c1ccccc1NS(=O)(=O)c1ccc(NN=Cc2ccc(O)c(O)c2)c([N+](=O)[O-])c1	x	18.4	x	x	x	x
CCCCn1c(=O)n(CC(=O)Nc2ccc(OC)c(Cl)c2)c(=O)c2c1nc(CO)n2CCC	9.7*	0.4	-5.2	5.9	13.3*	7.5
O=C(CSc1nnnn1C1CCCC1)N1CCN(C(=O)c2ccco2)CC1	0.1	1.7	2.3	-0.7	x	x
O=C1/C(=C/C=C/c2ccco2)SC(=S)N1c1ccc(O)cc1	21.9*	4.9	94.6*	-7.8	-8.6	-22.6
Cc1ccc(S(=O)(=O)N(C)C)cc1NC(=O)[C@H](Cc1ccccc1)N1C(=O)c2ccccc2C1=O	1.7	-2.5	8.7	3.5	x	x
Cc1ccc(C(=O)OCc2c(C)noc2C)cc1NC(=O)c1ccco1	11.4*	2.3	2.1	9.3	4.6	-5.3
O=C(CNC(=O)c1ccccc1Br)NN=Cc1cc(Br)ccc1O	x	-0.8	x	x	x	x
CCc1ccccc1NC(=O)CC1SCCNC1=O (stereo not drawn)	11.0*	-0.4	1.6	2.9	-6.6	-0.5
c1ccc(Nc2cc(Nc3ccccc3)[nH]n2)cc1	21.5*	3.0	3.3	5.4	2.9	3.1
O=C(N/N=C/c1ccc(O)c(Br)c1)c1cc2c(ccc3ccccc32)o1	-4.0	x	0.6	-8.0	x	x
CN1CCN(CCC(=O)N/N=C/c2ccccn2)CC1	10.1*	x	11.2	3.3	4.3	-4.6
COc1ccc(-n2nc(C(=O)Nc3ccc(OC)c(OC)c3)c3c4ccccc4n(C)c3c2=O)cc1	-0.5	-2.8	-1.7	-0.6	x	x
COc1ccc(S(=O)(=O)N2CCc3ccccc3C2)cc1OC	13.1*	5.4	-3.8	4.6	-4.4	-3.5
CC(O)[C@H]1CC[C@H]2[C@@H]3CC[C@H]4C[C@@H](O)CC[C@]4(C)[C@H]3C(=NO)C[C@]12C (stereo partly drawn)	x	0.3	x	x	x	x
Cc1cc(C)cc(CSCC(=O)NN=Cc2ccc(OCC(=O)NCc3ccco3)cc2)c1	x	3.6	x	x	x	x
COc1ccc(CNCCC(c2ccc(F)cc2)c2ccc(OC(C)C)cc2)cc1OC (stereo not drawn)	10.6*	x	-5.1	-2.1	-4.2	2.0
O=S(=O)(CS(=O)(=O)c1ccccc1Br)c1ccccc1Br	22.1*	x	x	-0.7	17.1*	-11.8
Cc1cccc(CS(=O)(=O)Cc2ccc(C(=O)O)o2)c1	10.6*	0.9	2.0	2.5	-6.1	0.2
COc1ccc(C=NNC(=O)c2ccncc2)cc1CN1CCCc2ccccc21	x	6.1	x	x	x	x
CCOC(=O)C1=C(CC)Nc2ccccc2N=C1NC(=O)Cn1cnc2ccccc2c1=O	9.5*	3.1	1.1	8.3	-7.1	-2.6
O=C1CCCN1c1ccc(S(=O)(=O)Oc2cccc(Cl)c2)cc1[N+](=O)[O-]	9.6*	2.4	3.5	3.2	-3.1	3.8
CCOC(=O)c1ccccc1NC(=O)CN(c1ccccc1OC)S(C)(=O)=O	6.9	0.5	-19.2	11.2*	-2.6	-6.3
O=C(Nc1ncccn1)C1CCCCC1	10.7*	-4.5	5.1	-4.0	-9.3	-0.9
CC(CCc1ccc2c(c1)OCO2)=N/N=C1/NC(=O)CC(C(=O)Nc2ccc(Cl)cc2)S1 (stereo not drawn)	x	6.2	x	x	x	x
Cn1c(SCC(=O)NC2(C#N)CCCCC2)nnc1-c1cccnc1	12.0*	0.4	-5.6	-1.5	-8.5	-4.9
O=c1[nH]ncc(N/N=C\c2ccncc2)c1Cl	8.5	x	-2.9	10.6*	2.1	4.1
